# Laboratory results published in ChEMBL document CHEMBL1125205, “Phosphorus-containing inhibitors of HMG-CoA reductase. 2. Synthesis and biological activities of a series of substituted pyridines containing a hydroxyphosphinyl moiety” (J Med Chem, 1991).
# Molecular target: T1, 3-hydroxy-3-methylglutaryl-coenzyme A reductase (Rattus norvegicus, UniProt P51639)
# T1 sequence (P51639 whole entry): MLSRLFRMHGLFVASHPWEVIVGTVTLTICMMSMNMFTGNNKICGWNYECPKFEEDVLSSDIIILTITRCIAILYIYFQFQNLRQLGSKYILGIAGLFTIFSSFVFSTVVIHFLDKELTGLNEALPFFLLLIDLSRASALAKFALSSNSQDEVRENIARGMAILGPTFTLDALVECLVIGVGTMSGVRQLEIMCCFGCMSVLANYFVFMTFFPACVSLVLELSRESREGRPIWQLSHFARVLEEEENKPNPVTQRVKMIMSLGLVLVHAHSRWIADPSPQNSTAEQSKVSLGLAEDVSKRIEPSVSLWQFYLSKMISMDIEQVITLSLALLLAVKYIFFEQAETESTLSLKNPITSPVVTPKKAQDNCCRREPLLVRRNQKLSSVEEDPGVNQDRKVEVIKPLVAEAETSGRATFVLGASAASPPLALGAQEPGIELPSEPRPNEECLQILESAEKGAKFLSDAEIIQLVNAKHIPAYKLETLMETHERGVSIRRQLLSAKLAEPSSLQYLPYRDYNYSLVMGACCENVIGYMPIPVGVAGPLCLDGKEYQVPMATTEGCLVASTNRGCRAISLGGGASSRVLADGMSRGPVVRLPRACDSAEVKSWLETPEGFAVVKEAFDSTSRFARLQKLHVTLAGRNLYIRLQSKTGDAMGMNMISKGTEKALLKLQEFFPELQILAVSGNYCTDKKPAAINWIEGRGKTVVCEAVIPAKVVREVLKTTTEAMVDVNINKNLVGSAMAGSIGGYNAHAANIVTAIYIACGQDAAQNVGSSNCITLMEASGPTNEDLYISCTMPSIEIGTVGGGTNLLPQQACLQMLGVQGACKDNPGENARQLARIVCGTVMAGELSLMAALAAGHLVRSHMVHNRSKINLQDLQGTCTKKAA
# Experiment: In vitro for inhibition of rat HMG-CoA reductase.
# Details: read-out: I50
# Summary of the method: (§1)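 Enzyme source: hepatic microsomes from cholestyramine-fed Sprague-Dawley rats. Final assay conditions: 0.04 M potassium phosphate pH 7.2, KCl, sucrose, EDTA, 10 mM DTT, 1% DMSO, 50-200 µg microsomal protein. Microsomes were preincubated with 2.7 mM NADPH for 15 min at 37 °C, then with compound for 15 min. 100 µM 14C-[D,L]-HMG-CoA was then added for 20 min at 37 °C. Read-out: 14C-mevalonate, corrected by 3H-mevalonate recovery. I50 taken from composite dose-response regressions, 2-5 experiments.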
row,IC50 [nM],Compound
1,3.9,Cc1cc(F)ccc1-c1cc(-c2ccccc2)nc(C(C)C)c1/C=C/P(=O)(O)C[C@H](O)CC(=O)O
2,156,Cc1cc(F)ccc1-c1cc(-c2ccccc2)nc(C(C)C)c1C#CP(=O)(O)C[C@H](O)CC(=O)O
3,45.3,CC(C)c1cc(-c2ccccc2)nc(-c2ccc(F)cc2)c1/C=C/P(=O)(O)C[C@H](O)CC(=O)O
4,68.4,CC(C)(C)c1nc(-c2ccccc2)cc(-c2ccc(F)cc2)c1C#CP(=O)(O)C[C@H](O)CC(=O)O
5,90.9,O=C(O)C[C@@H](O)CP(=O)(O)C#Cc1c(-c2ccc(F)cc2)cc(-c2ccccc2)nc1C1CC1
6,4.2,CC(C)c1nc(C2CC2)cc(-c2ccc(F)cc2)c1C#CP(=O)(O)C[C@H](O)CC(=O)O
7,231,Cc1cc(-c2ccc(F)cc2)c(C#CP(=O)(O)C[C@H](O)CC(=O)O)c(C(C)C)n1
8,14.6,CC(C)c1nc(-c2cccs2)cc(-c2ccc(F)cc2)c1C#CP(=O)(O)C[C@H](O)CC(=O)O

# The next lines start with the compound.
row,Compound,IC50 [nM]
1,Cc1nc(-c2ccccc2)c(C)c(-c2ccc(F)cc2)c1C#CP(=O)(O)C[C@H](O)CC(=O)O,1300
2,CC(C)c1nc(-c2ccccc2Cc2ccccc2)cc(-c2ccc(F)cc2)c1C#CP(=O)(O)C[C@H](O)CC(=O)O,62.6
3,CC(C)c1nc(-c2ccccc2)c(C(C)C)c(-c2ccc(F)cc2)c1C#CP(=O)(O)C[C@H](O)CC(=O)O,9.8
4,Cc1cc(-c2cc(-c3ccccc3)nc(C(C)C)c2C#CP(=O)(O)C[C@H](O)CC(=O)O)ccc1F,22
5,CC(C)c1cc(-c2ccc(F)cc2)c(C#CP(=O)(O)C[C@H](O)CC(=O)O)c(C(C)C)n1,80.9
6,CCc1nc(-c2ccccc2)c(C)c(-c2ccc(F)cc2)c1/C=C/P(=O)(O)C[C@H](O)CC(=O)O,4.7
7,Cc1ccccc1-c1cc(-c2ccc(F)cc2)c(C#CP(=O)(O)C[C@H](O)CC(=O)O)c(C(C)C)n1,32.6
8,CC(C)c1nc(C2CCCCC2)cc(-c2ccc(F)cc2)c1C#CP(=O)(O)C[C@H](O)CC(=O)O,48.4
9,Cc1c(-c2ccccc2)nc(C2CC2)c(CCP(=O)(O)C[C@H](O)CC(=O)O)c1-c1ccc(F)cc1,9.2
10,CC(C)c1nc2c(c(-c3ccc(F)cc3)c1C#CP(=O)(O)C[C@H](O)CC(=O)O)CCCc1ccccc1-2,14.4

# Molecular target: T1, 3-hydroxy-3-methylglutaryl-coenzyme A reductase
# Experiment: The compound was tested in vitro for inhibition of rat hepatic HMG-CoA reductase.
# Format: functional
# Details: read-out: I50
# Summary of the method: as §1
row,IC50 [nM],Compound
1,1.4,CC(C)c1nc(C(C)(C)C)cc(-c2ccc(F)cc2)c1COP(=O)(O)C[C@H](O)CC(=O)O
2,1.3,Cc1c(-c2ccccc2)nc(C2CC2)c(COP(=O)(O)C[C@H](O)CC(=O)O)c1-c1ccc(F)cc1
3,1.2,CC(C)c1nc2c(c(-c3ccc(F)cc3)c1COP(=O)(O)C[C@H](O)CC(=O)O)CCCc1ccccc1-2

# Second part, the compound before the results:
row,Compound,IC50 [nM]
1,Cc1nc(-c2ccccc2)c(C)c(-c2ccc(F)cc2)c1COP(=O)(O)C[C@H](O)CC(=O)O,1300
2,CCc1nc(-c2ccccc2)c(C)c(-c2ccc(F)cc2)c1COP(=O)(O)C[C@H](O)CC(=O)O,19.4
3,O=C(O)C[C@@H](O)CP(=O)(O)OCc1c(-c2ccc(F)cc2)cc(-c2ccccc2)nc1C1CC1,29
4,Cc1c(-c2ccccc2)nc(C(C)C)c(COP(=O)(O)C[C@H](O)CC(=O)O)c1-c1ccc(F)cc1,5.1
5,CC(C)c1nc(-c2ccccc2)cc(-c2ccc(F)cc2)c1COP(=O)(O)C[C@H](O)CC(=O)O,12.7
6,CCc1c(-c2ccccc2)nc(C(C)C)c(COP(=O)(O)C[C@H](O)CC(=O)O)c1-c1ccc(F)cc1,2.5
